Results on ten compounds are retold here after ChEMBL document CHEMBL3853286, “Screening and Biological Effects of Marine Pyrroloiminoquinone Alkaloids: Potential Inhibitors of the HIF-1α/p300 Interaction” (J Nat Prod, 2016).

Test [1] concerns the target T1, Hypoxia-inducible factor 1-alpha (Homo sapiens, UniProt Q16665). Nature of the test: Inhibition of hypoxia-induced HIF1alpha transcriptional activity in human HCT116 cells at 0.1 to 10 uM measured after 18 hrs by hypoxia response element-driven dual luciferase reporter gene assay relative to hypoxia control. The class given is cell-based. The conditions noted are these: HCT-116. Summed up: (§1)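 HCT 116 cells seeded 50 000/well and cotransfected (Lipofectamine 2000) with 100 ng pGL4.42 HRE-firefly luciferase and 10 ng pRL-TK Renilla. After 24 h, treated in 0.1% FBS medium with compound (0.01−10 μM), chetomin (0.5 μM) or tirapazamine (25 μM). Incubated 18 h at 0.5% O2 or normoxia. HRE:TK ratio normalized to hypoxic DMSO control. Wilcoxon test with Hochberg correction.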
(In a reporter assay the amount or activity of a reporter protein is the signal.)
Target sequence in this assay (Q16665 whole entry, looked up): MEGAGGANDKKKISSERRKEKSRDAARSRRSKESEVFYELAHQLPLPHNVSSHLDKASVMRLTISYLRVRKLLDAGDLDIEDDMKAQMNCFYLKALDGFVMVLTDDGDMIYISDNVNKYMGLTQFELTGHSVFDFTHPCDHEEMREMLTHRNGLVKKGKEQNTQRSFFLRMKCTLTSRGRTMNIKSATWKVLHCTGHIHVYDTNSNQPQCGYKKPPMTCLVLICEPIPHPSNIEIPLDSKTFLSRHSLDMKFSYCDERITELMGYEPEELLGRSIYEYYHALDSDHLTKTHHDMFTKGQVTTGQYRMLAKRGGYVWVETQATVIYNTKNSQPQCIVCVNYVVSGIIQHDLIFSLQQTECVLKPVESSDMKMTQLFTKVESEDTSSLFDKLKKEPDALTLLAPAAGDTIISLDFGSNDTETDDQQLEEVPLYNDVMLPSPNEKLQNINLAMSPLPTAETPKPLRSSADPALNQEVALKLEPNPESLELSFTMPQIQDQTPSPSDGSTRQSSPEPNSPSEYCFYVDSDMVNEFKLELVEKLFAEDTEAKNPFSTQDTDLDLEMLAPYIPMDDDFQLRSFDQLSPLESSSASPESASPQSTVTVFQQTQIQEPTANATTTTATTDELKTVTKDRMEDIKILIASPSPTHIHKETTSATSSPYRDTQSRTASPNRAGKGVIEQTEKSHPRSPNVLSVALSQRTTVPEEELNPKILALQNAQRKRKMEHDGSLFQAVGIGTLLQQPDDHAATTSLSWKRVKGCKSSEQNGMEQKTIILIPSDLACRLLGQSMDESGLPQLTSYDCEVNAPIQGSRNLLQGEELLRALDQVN

Test [2] in a line: Cytotoxicity against human LNCAP cells measured after 18 hrs under hypoxic condition by CCK8 assay. It counts as functional, cell-based. The essentials: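 LNCaP cells in phenol-free RPMI-1640 with 10% FBS, seeded 15 000 cells/well. After 24 h, exposed to compound (0.1−10 μM), tirapazamine or DMSO (0.5%, v/v) for 18 h at 1% O2. CCK-8 absorbance read at 450 nm after 2 h at 37 °C and normalized to DMSO controls to give percent viability. Quadruplicate wells, triplicate experiments.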

For test [3], the target named is T1, Hypoxia-inducible factor 1-alpha. Nature of the test: Displacement of GST-tagged p300-CH1 domain (323 to 423 residues) from synthetic biotinylated HIF-1alpha C-TAD domain (786 to 826 residues) (unknown origin) measured after overnight incubation by fluorescence analysis. The essentials:
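Cell-free protein–protein displacement assay. The p300 CH1 domain is displaced from the HIF-1α C-TAD, which is immobilized on streptavidin-coated plates. IC50 values derived.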
Target sequence in this assay (Q16665 whole entry): as the sequence (Q16665 whole entry, looked up) above

Test [4] is described as follows: Cytotoxicity against human HCT116 cells measured after 18 hrs under hypoxic condition by CCK8 assay. The class given is functional, cell-based. The conditions noted are these: HCT-116, 18 h. The essentials:
(§2)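 HCT 116 cells in McCoy's 5A with 10% FBS, seeded 10 000 cells/well. After 24 h, treated with compound (0.05−50 μM), tirapazamine positive control or DMSO (0.5%, v/v). Incubated 18 h or 48 h at 0.5% O2, then CCK-8 for 2 h at 37 °C with absorbance at 450 nm. Percent viability relative to DMSO controls. Quadruplicate wells, triplicate experiments.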
In general terms: Tetrazolium assays rely on reduction of a dye to a coloured formazan, in cell work by metabolically active cells.

Test [5] in a line: Cytotoxicity against human COLO205 cells measured after 48 hrs under hypoxic condition by CCK8 assay. The class given is functional, cell-based. The conditions noted are these: COLO 205, 48 h. The essentials:
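COLO 205 cells in RPMI-1640 with 10% FBS, seeded 15 000 cells/well. After 24 h, treated with fresh medium holding compound (0.001−10 μM), tirapazamine positive control or DMSO (0.5%, v/v). Incubated 48 h at 0.5% O2, then CCK-8 added for 2 h at 37 °C and absorbance read at 450 nm. Viability normalized to DMSO controls. Quadruplicate wells, triplicate experiments.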

Test [6] has as its target T1, Hypoxia-inducible factor 1-alpha. Nature of the test: Inhibition of hypoxia-induced HIF1alpha transcriptional activity in human LNCAP cells at 0.1 to 10 uM measured after 18 hrs by hypoxia response element-driven dual luciferase reporter gene assay relative to hypoxia control. The class given is cell-based. The essentials: (§3)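 LNCaP cells seeded 15 000/well and cotransfected (Lipofectamine 3000) with 10 ng pGL4.42 HRE-luciferase and 1 ng pRL-TK. After 24 h, treated in phenol-free RPMI-1640 with 0.1% charcoal-stripped FBS containing compound (0.1, 1, 10 μM). Incubated 18 h at 1% O2. Dual-luciferase HRE:TK ratio normalized to hypoxic DMSO control. Quadruplicate wells, triplicate experiments, Wilcoxon test with Hochberg correction.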
Target sequence in this assay (Q16665 whole entry, looked up): as above

Test [7] has the same target. Nature of the test: Inhibition of hypoxia-induced HIF1alpha transcriptional activity in human HCT116 cells assessed as compound concentration causing inhibition of transcriptional activity measured after 18 hrs by hypoxia response element-driven dual luciferase reporter gene assay relative to hypoxia control. Particulars: HCT-116. It counts as cell-based. The essentials: as §1
Target sequence in this assay (Q16665 whole entry, looked up): as above

Test [8] has the same target. Nature of the test: Inhibition of hypoxia-induced HIF1alpha transcriptional activity in human LNCAP cells assessed as compound concentration causing inhibition of transcriptional activity measured after 18 hrs by hypoxia response element-driven dual luciferase reporter gene assay relative to hypoxia control. The class given is cell-based. The essentials: as §3
Target sequence in this assay (Q16665 whole entry, looked up): as above
For test [9] the target is unchanged. Nature of the test: Inhibition of HIF-1alpha in human PC3 cells assessed as decrease in ENO1 mRNA expression level. The class given is cell-based. The conditions noted are these: PC-3.
Target sequence in this assay (Q16665 whole entry, looked up): as above
Test [10] shares this target. Nature of the test: Inhibition of HIF-1alpha in human PC3 cells assessed as decrease in VEGF mRNA expression level. The class given is cell-based. The conditions noted are these: PC-3.
Target sequence in this assay (Q16665 whole entry, looked up): as above
For test [11] the target is unchanged. Nature of the test: Inhibition of HIF-1alpha in human PC3 cells assessed as decrease in LDHA mRNA expression level. The class given is cell-based. Particulars: PC-3.
The nature of test [12]: Cytotoxicity against human HCT116 cells measured after 48 hrs under hypoxic condition by CCK8 assay. The class given is functional, cell-based. The conditions noted are these: HCT-116, 48 h. Summed up: as §2
In test [13] the target is T1, Hypoxia-inducible factor 1-alpha. Nature of the test: Inhibition of HIF1alpha in human LNCAP cells assessed as hypoxia-induced VEGF secretion at 0.25 to 1 uM measured after […] under hypoxic conditions by ELISA. It counts as cell-based. For orientation: In an ELISA, binding on a coated surface is turned into a signal by an enzyme label.
For test [14] the target is unchanged. Nature of the test: Inhibition of hypoxia-induced HIF1alpha transcriptional activity in human HCT116 cells at 0.25 to 0.5 uM measured after 18 hrs by hypoxia response element-driven dual luciferase reporter gene assay relative to hypoxia control. The conditions noted are these: HCT-116. The class given is cell-based. Summed up:
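HCT 116 cells seeded 50 000/well and cotransfected with 100 ng pGL4.42 (4×HRE-firefly luciferase) and 10 ng pRL-TK Renilla using Lipofectamine 2000. After 24 h, cells treated in medium with 0.1% FBS, compound 0.01–10 μM. Incubated 18 h at 0.5% O2 or normoxia. HRE:TK signal divided by the mean of the DMSO hypoxic controls gives fold-induction. Quadruplicate wells, triplicate experiments.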

Test [15] shares this target. Nature of the test: Inhibition of hypoxia-induced HIF1alpha transcriptional activity in human LNCAP cells at 0.25 to 0.5 uM measured after 18 hrs by hypoxia response element-driven dual luciferase reporter gene assay relative to hypoxia control. It counts as cell-based.
Test [16] shares this target. Nature of the test: Inhibition of HIF-1alpha in human LNCAP cells assessed as decrease in VEGF secretion at 0.5 uM measured after 18 hrs under hypoxic conditions by ELISA. The class given is cell-based. The essentials: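 LNCaP cells seeded 15 000/well in 96-well plates and incubated overnight at 37 °C. Medium then replaced with medium containing 0.1% charcoal-stripped FBS plus compound at 0.25, 0.5 or 1 μM, or DMSO control. Incubated 18 h at 1% O2. Supernatant diluted 2-fold and VEGF quantified by Quantikine ELISA. Values normalised per cell using CCK-8 viability. Triplicate experiments; exact Wilcoxon test with Hochberg correction.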

Test [17] shares this target. Nature of the test: Inhibition of HIF1alpha in human LNCAP cells assessed as hypoxia-induced VEGF secretion at 0.5 uM measured after 18 hrs under hypoxic conditions by ELISA.

Activity calls are given as the source filed them. The rule behind the calls is not given here.

Regarding `O=C1C=C2S[C@H]3C[C@]2(C=C1Br)C1=C(N3)C(=O)c2[nH]cc3c2C1=NCC3` [(+)-DISCORHABDIN B], the “inhibition (qualitative active call)” value in [1] is “Active”. Also, the IC50 (usually the concentration that inhibits the measured activity by half) turned out to be 7 µM in [2], 3.7 µM in test [3], 3.1 µM in [4] and 1.8 µM in [5]. Moreover, the “inhibition outcome (active/inactive)” value in [6] was “Active”. Further, the Concentration causing inhibition in [7] is 0.1 µM; in test [8] it was 1 µM.
For `O=C1C2=C(C3=NCCc4c[nH]c1c43)[C@]1(C=C(Br)[C@H](O)C(Br)=C1)CCN2`, the “inhibition (qualitative active call)” value in [1] is “Active”. The IC50 in [2] is greater than 10 µM; in [3] it was 35.2 µM; in test [4], 8.6 µM; in test [5] it was 5.1 µM. Further, the “inhibition outcome (active/inactive)” value in [6] is “Active”. Besides, the Concentration causing inhibition in test [7] amounted to 10 µM; in test [8] it was 1 µM.
As for `CN1C(=O)[C@]23CC4=CC=C[C@H](O)[C@H]4N2C(=O)[C@@]1(CO)SS3`, the inhibition result in test [9], in test [10] and in test [11] was “Active” in each case.
For the compound `O=C1C2=C3C4=[N+](CCc5c[nH]c1c54)[C@@H]1C(=O)C=C4S[C@@H](C[C@@]43[C@H]1O)N2`, the “inhibition (qualitative active call)” value in test [1] was “Active”. Moreover, the half-inhibitory concentration (IC50) in [2] is 8.3 µM; in test [3] it was 0.73 µM; in [4], 6.2 µM; in test [12], greater than 50 µM; in test [5], 7.6 µM. Further, in test [6], the “inhibition outcome (active/inactive)” value was “Active”. In test [13], the inhibition entry is “Active”. Further, the Concentration causing inhibition is 0.1 µM in test [7] and 1 µM in test [8].
For the compound `CN1C(=O)[C@@]2(CO)SS[C@@]1(Cc1cn([C@]34C[C@@]56SS[C@](CO)(C(=O)N5[C@H]3Nc3ccccc34)N(C)C6=O)c3ccccc13)C(=O)N2C`, the inhibition entry in test [14], in test [15] and in test [16] was “Active” in each case. The IC50 in [3] came out at 1.9 µM.
Regarding `Nc1n[n+]([O-])c2ccccc2[n+]1[O-]` [TIRAPAZAMINE], the IC50 in test [4] stood at 72.7 µM; in [12] it was 11.9 µM; in test [5], 47.7 µM.
For the compound `O=C1C(NC2Cc3cc(Br)c(O)cc3S2)=CC2=NCCc3c[nH]c1c32` (centres undefined) [MAKALUVAMINE F], the “inhibition (qualitative active call)” value in [1] was “Active”. Also, the IC50 is greater than 10 µM in test [2], 8.3 µM in test [3], 7.2 µM in test [4] and greater than 10 µM in test [5]. The “inhibition outcome (active/inactive)” value in test [6] is “Active”. Moreover, the results for the Concentration causing inhibition in test [7] and in test [8] were 0.25 µM and 0.1 µM, respectively.
As for `O=C1C=C(S[C@H]2[C@H]3C(=O)C=C4S[C@H]5C[C@]42C2=C(N5)C(=O)c4[nH]cc5c4C2=[N+]3CC5)[C@]2(C=C1Br)CCNC1=C2C2=NCCc3c[nH]c(c32)C1=O`, the “inhibition (qualitative active call)” value in [1] was “Active”. Besides, the IC50 was greater than 10 µM in test [2]; 2.4 µM in test [3]; greater than 10 µM in test [4]; 26.8 µM in test [12]; greater than 10 µM in [5]. In addition, in test [6], the “inhibition outcome (active/inactive)” value is “Active”. Further, the Concentration causing inhibition worked out at 0.1 µM in test [7] and 1 µM in [8].
For `Cn1c(C[C@H](N)C(=O)O)cnc1S[C@H]1[C@H]2C(=O)C=C3S[C@H]4C[C@]31C1=C(N4)C(=O)c3[nH]cc4c3C1=[N+]2CC4`, the “inhibition (qualitative active call)” value in test [1] is “Active”. Also, the IC50 in [2] is greater than 10 µM; in [3] it was 2.2 µM; in [4], greater than 10 µM; in [12] it was greater than 50 µM; in test [5] it was greater than 10 µM. For the same compound, the “inhibition outcome (active/inactive)” value in [6] was “Active”. The Concentration causing inhibition in test [7] was determined as 0.5 µM; in test [8], 0.1 µM. In addition, in test [17], the inhibition result was “Active”.
Take `O=C1C=C(SSC2=CC(=O)C(Br)=C[C@]23CCNC2=C3C3=NCCc4c[nH]c(c43)C2=O)[C@]2(C=C1Br)CCNC1=C2C2=NCCc3c[nH]c(c32)C1=O`: the “inhibition (qualitative active call)” value in test [1] was “Active”. For the same compound, the IC50 in [2] was greater than 10 µM; in test [3], greater than 100 µM; in test [4] it was greater than 10 µM; in [5], greater than 10 µM. The Concentration causing inhibition in [7] was found to be 0.1 µM.
